≈ marks a conversion by molar mass, not a printed value. Calls of active or inactive are those of the source. No cut-off for these calls is given here.
How the values were obtained:
Mus musculus [1] = assay: Toxicity in SCID nude mouse xenografted with human NCI-H1975 cells assessed as body weight loss at 10 to 30 mg/kg, po qd after 14 days relative to vehicle-treated control; format: organism-based; parameters: dose 10-30 mg/kg, route oral; details: in vivo, 336 h
How it was run: (§1)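 SCID mice (6 weeks) were given H1975 cells subcutaneously in the right flank at 2 × 10^6 per mouse. At 200−300 mm3, n = 5 per group were randomized to daily oral vehicle or compound at 10 or 30 mg/kg for 14 days. Vehicle: 1% DMSO, 5% EtOH, 15% castor oil, 79% H2O. Tumors (W²·L/2) and body weight were measured every other day; TGI was calculated against vehicle controls.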

Mus musculus [2] = assay: Toxicity in SCID nude mouse xenografted with human NCI-H1975 cells assessed as mortality at 10 to 30 mg/kg, po qd after 14 days; format: organism-based; parameters: dose 10-30 mg/kg, route oral; details: in vivo, 336 h
How it was run: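 SCID mice (six weeks old) implanted subcutaneously in the right flank with H1975 cells (2 × 10⁶/mouse). Once tumours averaged 200−300 mm³, animals were randomized (n = 5 per group) and given vehicle or drug orally once daily for 14 days. Vehicle: 1% DMSO, 5% EtOH, 15% castor oil, 79% H₂O, at 0.1 mL/20 g. Mice were watched for morbidity, and body weight was recorded every other day.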

NCI-H1975 [3] = assay: Antitumor activity against human NCI-H1975 cells xenografted in SCID nude mouse assessed as tumor growth inhibition at 30 mg/kg, po qd after 14 days; format: functional; details: NCI-H1975, 336 h, read-out: TGI; how it was run: as §1
NCI-H1975 [4] = assay: Antitumor activity against human NCI-H1975 cells xenografted in SCID nude mouse assessed as tumor growth inhibition at 10 mg/kg, po qd after 14 days; format: functional; details: NCI-H1975, 336 h, read-out: TGI; how it was run: as §1
NCI-H1975 [5] = assay: Antitumor activity against human NCI-H1975 cells xenografted in po dosed SCID nude mouse assessed as tumor growth inhibition administered qd after 14 days; format: functional, organism-based; how it was run: as §1
[6] = Antiproliferative activity against human HCC827 cells expressing EGFR E746 to A750 deletion mutant after 72 hrs by MTS assay; format: functional, cell-based; details: HCC827, 72 h
How it was run: (§2)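 MTS proliferation assay: cells exposed to compound for 72 h at six concentrations (0.1 nM to 10 μM), each concentration run six times. Cell number per line set to give an absorbance of 0.5–1.2 at […]. IC50 from a nonlinear sigmoidal dose–response fit. Values are means of at least three independent experiments.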

[7] = Antiproliferative activity against human HL7702 cells after 72 hrs by MTS assay; format: cell-based; details: L02, 72 h
[8] = Antiproliferative activity against human 95-D cells expressing wild-type EGFR after 72 hrs by MTS assay; format: cell-based; how it was run: as §2
[9] = Antiproliferative activity against human H460 cells expressing wild-type EGFR after 72 hrs by MTS assay; format: cell-based; details: NCI-H460, 72 h; how it was run: as §2
[10] = biological target: Proto-oncogene tyrosine-protein kinase Src (Homo sapiens) (UniProt P12931); assay: Binding affinity to SRC (unknown origin)
[11] = biological target: Receptor-type tyrosine-protein kinase FLT3 (Homo sapiens) (UniProt P36888); assay: Binding affinity to FLT3 (unknown origin)
Receptor-type tyrosine-protein kinase FLT3 (Homo sapiens), sequence (P36888 whole entry, the tested form may be a part): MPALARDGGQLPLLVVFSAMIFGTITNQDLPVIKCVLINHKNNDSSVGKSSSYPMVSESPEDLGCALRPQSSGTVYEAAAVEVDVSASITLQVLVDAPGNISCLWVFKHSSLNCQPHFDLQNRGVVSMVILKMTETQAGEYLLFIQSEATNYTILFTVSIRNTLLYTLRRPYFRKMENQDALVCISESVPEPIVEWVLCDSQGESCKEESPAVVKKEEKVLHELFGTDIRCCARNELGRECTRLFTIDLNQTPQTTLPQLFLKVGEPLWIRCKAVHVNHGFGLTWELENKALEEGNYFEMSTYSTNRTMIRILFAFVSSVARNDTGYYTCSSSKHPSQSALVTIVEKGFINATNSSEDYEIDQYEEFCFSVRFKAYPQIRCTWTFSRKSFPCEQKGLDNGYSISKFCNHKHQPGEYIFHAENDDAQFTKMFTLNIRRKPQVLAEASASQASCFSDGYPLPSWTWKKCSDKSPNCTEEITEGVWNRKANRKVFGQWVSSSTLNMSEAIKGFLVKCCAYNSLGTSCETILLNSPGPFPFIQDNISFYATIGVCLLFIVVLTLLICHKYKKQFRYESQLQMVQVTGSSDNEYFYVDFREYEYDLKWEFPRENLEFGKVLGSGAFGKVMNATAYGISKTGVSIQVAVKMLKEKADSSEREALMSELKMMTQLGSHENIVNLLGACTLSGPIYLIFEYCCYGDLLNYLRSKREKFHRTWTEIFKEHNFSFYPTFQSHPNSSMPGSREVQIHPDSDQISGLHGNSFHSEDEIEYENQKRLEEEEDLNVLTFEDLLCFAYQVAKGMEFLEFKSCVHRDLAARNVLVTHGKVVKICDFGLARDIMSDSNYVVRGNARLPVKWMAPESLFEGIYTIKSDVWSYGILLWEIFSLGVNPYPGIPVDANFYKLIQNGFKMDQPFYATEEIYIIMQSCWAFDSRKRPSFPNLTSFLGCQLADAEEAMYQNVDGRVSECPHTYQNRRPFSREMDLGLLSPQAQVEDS

[12] = biological target: Epithelial discoidin domain-containing receptor 1 (Homo sapiens) (UniProt Q08345); assay: Binding affinity to DDR1 (unknown origin)
Epithelial discoidin domain-containing receptor 1 (Homo sapiens), sequence (Q08345 whole entry, the tested form may be a part): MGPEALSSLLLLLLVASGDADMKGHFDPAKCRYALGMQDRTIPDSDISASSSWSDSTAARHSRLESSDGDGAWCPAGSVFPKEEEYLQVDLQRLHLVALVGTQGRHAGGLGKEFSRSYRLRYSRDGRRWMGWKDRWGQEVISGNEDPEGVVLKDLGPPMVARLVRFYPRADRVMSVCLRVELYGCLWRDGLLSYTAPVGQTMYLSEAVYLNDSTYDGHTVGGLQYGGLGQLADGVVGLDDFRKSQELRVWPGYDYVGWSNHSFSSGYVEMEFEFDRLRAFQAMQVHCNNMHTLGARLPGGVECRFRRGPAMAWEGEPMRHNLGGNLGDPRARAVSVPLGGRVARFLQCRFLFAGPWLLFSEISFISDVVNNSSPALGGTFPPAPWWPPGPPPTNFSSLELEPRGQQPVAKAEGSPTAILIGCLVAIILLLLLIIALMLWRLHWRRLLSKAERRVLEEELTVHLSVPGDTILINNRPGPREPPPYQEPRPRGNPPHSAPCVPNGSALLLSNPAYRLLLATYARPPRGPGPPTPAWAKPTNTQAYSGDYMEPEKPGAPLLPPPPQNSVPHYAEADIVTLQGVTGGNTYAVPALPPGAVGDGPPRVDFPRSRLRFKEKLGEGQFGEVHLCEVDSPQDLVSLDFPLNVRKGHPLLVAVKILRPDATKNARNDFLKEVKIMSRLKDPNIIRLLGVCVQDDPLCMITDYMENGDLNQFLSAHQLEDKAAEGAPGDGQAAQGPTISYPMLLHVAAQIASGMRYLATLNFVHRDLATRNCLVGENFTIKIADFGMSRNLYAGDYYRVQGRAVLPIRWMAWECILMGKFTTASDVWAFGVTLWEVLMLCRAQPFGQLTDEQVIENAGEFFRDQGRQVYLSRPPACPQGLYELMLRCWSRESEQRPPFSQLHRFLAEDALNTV

[13] = biological target: Tyrosine-protein kinase Blk (Homo sapiens) (UniProt P51451); assay: Binding affinity to BLK (unknown origin)
Tyrosine-protein kinase Blk (Homo sapiens), sequence (P51451 2-505 limits assumed): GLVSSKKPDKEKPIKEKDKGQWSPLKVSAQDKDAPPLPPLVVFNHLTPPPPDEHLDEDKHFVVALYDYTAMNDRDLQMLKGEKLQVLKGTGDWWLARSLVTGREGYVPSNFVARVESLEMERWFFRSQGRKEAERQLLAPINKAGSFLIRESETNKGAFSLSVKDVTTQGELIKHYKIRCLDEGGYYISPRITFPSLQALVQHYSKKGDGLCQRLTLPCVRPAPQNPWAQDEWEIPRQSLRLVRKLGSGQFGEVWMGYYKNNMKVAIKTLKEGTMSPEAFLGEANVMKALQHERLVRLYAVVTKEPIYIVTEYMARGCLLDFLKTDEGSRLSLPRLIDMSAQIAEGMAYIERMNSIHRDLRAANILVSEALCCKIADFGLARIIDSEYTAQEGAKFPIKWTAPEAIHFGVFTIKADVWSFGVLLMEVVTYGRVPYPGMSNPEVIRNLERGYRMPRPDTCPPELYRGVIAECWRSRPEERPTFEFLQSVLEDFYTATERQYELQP

[14] = biological target: T1, Epidermal growth factor receptor (Homo sapiens, UniProt P00533, L858R/T790M); assay: Binding affinity to EGFR L858R/T790M double mutant (unknown origin)
T1 sequence (P00533 25-1210 T790M/L858R limits assumed): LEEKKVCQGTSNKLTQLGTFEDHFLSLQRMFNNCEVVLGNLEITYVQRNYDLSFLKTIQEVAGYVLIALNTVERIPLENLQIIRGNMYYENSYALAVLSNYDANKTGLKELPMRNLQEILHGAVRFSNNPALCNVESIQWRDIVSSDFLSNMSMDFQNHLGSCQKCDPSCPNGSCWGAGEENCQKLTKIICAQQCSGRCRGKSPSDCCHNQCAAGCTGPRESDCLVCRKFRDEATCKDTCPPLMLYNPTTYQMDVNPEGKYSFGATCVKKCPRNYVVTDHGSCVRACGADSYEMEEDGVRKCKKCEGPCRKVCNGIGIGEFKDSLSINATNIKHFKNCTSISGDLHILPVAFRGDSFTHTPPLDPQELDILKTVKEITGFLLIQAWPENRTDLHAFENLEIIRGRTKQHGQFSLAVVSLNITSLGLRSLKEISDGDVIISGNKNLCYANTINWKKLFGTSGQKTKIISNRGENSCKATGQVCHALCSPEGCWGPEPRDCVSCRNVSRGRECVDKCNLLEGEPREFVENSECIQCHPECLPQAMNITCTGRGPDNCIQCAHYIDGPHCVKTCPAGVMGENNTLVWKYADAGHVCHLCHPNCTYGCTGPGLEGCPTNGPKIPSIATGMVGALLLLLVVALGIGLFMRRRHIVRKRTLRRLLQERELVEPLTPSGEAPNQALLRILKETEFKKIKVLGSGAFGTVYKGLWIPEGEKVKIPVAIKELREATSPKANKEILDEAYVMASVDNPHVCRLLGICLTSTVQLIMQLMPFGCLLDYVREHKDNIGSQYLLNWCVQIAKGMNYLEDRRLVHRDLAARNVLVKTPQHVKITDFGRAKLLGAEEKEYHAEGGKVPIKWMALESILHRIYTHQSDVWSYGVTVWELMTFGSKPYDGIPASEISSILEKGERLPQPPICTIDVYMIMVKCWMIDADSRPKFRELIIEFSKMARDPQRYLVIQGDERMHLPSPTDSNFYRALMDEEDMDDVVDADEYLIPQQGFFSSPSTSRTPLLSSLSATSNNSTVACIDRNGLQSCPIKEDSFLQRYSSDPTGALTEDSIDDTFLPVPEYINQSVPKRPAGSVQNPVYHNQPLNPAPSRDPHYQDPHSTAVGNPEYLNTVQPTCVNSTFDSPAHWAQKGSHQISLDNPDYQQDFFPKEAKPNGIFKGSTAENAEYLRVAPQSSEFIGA

[15] = biological target: Epidermal growth factor receptor (Homo sapiens, UniProt P00533, T790M); assay: Inhibition of EGFR T790M mutant (unknown origin); format: protein assay
Epidermal growth factor receptor (Homo sapiens, UniProt P00533, T790M), sequence (P00533 25-1210 T790M limits assumed): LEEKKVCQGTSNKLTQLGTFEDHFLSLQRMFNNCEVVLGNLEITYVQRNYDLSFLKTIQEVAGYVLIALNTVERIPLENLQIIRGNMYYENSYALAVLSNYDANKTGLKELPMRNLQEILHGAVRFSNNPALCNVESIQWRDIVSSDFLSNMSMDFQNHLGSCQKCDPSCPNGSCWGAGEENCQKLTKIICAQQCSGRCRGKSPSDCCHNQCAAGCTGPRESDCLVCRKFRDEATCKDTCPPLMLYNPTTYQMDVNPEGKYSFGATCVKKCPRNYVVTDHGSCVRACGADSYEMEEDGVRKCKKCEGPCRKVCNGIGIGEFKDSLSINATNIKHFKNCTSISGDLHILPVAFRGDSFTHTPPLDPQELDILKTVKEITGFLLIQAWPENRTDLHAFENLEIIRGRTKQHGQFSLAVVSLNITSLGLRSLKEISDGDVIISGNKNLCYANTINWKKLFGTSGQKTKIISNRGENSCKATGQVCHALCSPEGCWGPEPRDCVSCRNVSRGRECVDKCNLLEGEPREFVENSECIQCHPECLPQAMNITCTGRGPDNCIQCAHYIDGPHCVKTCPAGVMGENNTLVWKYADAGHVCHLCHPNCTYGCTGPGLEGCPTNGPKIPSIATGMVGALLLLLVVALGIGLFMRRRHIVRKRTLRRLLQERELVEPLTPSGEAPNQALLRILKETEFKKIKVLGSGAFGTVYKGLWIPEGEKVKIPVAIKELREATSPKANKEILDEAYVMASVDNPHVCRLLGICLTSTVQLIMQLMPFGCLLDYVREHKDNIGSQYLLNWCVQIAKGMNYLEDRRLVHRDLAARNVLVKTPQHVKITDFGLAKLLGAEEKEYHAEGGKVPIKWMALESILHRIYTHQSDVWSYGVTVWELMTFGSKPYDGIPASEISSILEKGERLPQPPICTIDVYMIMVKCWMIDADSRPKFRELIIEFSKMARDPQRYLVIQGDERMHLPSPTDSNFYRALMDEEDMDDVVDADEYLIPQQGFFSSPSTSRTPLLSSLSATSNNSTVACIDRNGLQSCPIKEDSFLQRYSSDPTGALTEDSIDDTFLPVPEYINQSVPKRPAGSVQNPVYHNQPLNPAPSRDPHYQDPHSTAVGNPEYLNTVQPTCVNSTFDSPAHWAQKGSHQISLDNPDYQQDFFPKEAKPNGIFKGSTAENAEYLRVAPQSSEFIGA

NCI-H1975 [16] = assay: Effect on GADPH protein level in human NCI-H1975 cells at 3 to 330 nM after 2 hrs by Western blotting analysis; format: functional, cell-based
[17] = Oral bioavailability in Sprague-Dawley rat at 25 mg/kg by LC/MS analysis; format: ADME, organism-based; details: in vivo
How it was run: (§3)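 Male Sprague-Dawley rats (180−220 g), n = 4 per route, single iv dose 5 mg/kg or oral gavage 25 mg/kg. Vehicle was 2% DMSO, 4% EtOH, 4% castor oil, 90% H2O. Orbital sinus blood was taken from 2 min to 72 h into heparinized tubes. Plasma levels were measured by LC/MS with propranolol internal standard and analysed by pharmacokinetic modelling.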

[18] = Clearance in Sprague-Dawley rat at 25 mg/kg, po by LC/MS analysis; format: ADME, organism-based; parameters: dose 25 mg/kg, route oral; details: in vivo; how it was run: as §3
[19] = Clearance in Sprague-Dawley rat at 5 mg/kg, iv by LC/MS analysis; format: ADME, organism-based; parameters: dose 5 mg/kg, route intravenous; details: in vivo; how it was run: as §3
[20] = Cmax in Sprague-Dawley rat at 25 mg/kg, po by LC/MS analysis; format: ADME, organism-based; parameters: dose 25 mg/kg, route oral; details: in vivo; how it was run: as §3
[21] = Thermodynamic aqueous solubility of the compound in PBS buffer at pH 6.8 after 24 hrs by HPLC analysis; format: physicochemical; details: PBS buffer, pH 6.8; read-out: Therm_solubility
How it was run: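 Compound was shaken in aqueous buffer at pH 6.8 for 24 h at ambient temperature; dissolved concentration was measured by HPLC.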

NCI-H1975 [22] = assay: Antiproliferative activity against human NCI-H1975 cells expressing EGFR L858R/T790M double mutant after 72 hrs by MTS assay; format: functional, cell-based; details: NCI-H1975, 72 h
[23] = biological target: T1, Epidermal growth factor receptor; assay: Inhibition of EGFR L858R/T790M double mutant (unknown origin) after 1.5 hrs by FRET-based Z'-Lyte assay; format: protein assay

Structure (SMILES): C=CC(=O)N1CC[C@H](N2C(=O)N(c3ccccc3)Cc3cnc(Nc4ccc(N5CCN(C)CC5)c(C)c4)nc32)C1
- Activity (Mus musculus [1]): < 5%
- Activity (Mus musculus [2]): Non-toxic
- inhibition in vivo at 30 mg/kg (NCI-H1975 [3]): 56.8%
- inhibition in vivo at 10 mg/kg (NCI-H1975 [4]): 35.4%
- TGI (NCI-H1975 [5]): Dose-dependent effect
- IC50 [6]: 5 nM
- IC50 [7]: > 10000 nM
- IC50 [8]: 4000 nM
- IC50 [9]: 16000 nM
- Activity [10]: Active
- Activity [11]: Active
- Activity [12]: Active
- Activity [13]: Active
- Kd [14]: 1.4 nM
- IC50 [15]: 10 nM
- Activity (NCI-H1975 [16]): inactive
- bioavailability [17]: 30%
- CL/F [18]: 167 mL/min/kg
- clearance [19]: 51.7 mL/min/kg
- Cmax [20]: 1040 ng/mL
- solubility thermodynamic at 24 h [21]: 1270 µg/mL (≈ 2290 µM)
- IC50 (NCI-H1975 [22]): 47 nM
- IC50 [23]: 9.2 nM
